How the values were obtained:
[1] = tested on: MCF7; assay: Induction of apoptosis in human MCF7 cells assessed as late apoptotic cell population at 50 nM measured after 48 hrs by Annexin V-FITC/PI staining based flow cytometry (reference value: 1 %)
[2] = tested on: HOP-62; assay: Antiproliferative activity against human HOP-62 cells assessed as cell growth inhibition measured after 48 hrs by SRB assay; type: functional
Method in brief: (§1)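 Sulforhodamine B (SRB) cell-staining assay across a panel of human cancer lines. Growth inhibition is reported as GI50.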

[3] = tested on: MIA PaCa-2; assay: Antiproliferative activity against human MIA Paca-2 cells assessed as cell growth inhibition measured after 48 hrs by SRB assay; type: functional
Method in brief: as §1

[4] = tested on: MCF7; assay: Antiproliferative activity against human MCF7 cells assessed as cell growth inhibition measured after 48 hrs by SRB assay; type: functional
Method in brief: as §1

[5] = tested on: MCF7; assay: Induction of apoptosis in human MCF7 cells assessed as necrotic cells at 50 nM measured after 48 hrs by annexinV-FITC/propidium iodide staining based flow cytometry (reference value: 0.1 %); type: functional
Method in brief: (§2)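 MCF-7 cells were treated at 50 and 100 nM for 48 h. Annexin V-FITC/PI dual staining was read by flow cytometry. Cells were quadrant-gated as UL, UR, LL and LR, with untreated control alongside.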

[6] = tested on: MCF7; assay: Cell cycle arrest in human MCF7 cells assessed as accumulation at sub-G1 phase at 50 nM measured after 48 hrs by propidium iodide staining based flow cytometry (reference value: 2.4 %); type: functional
Method in brief: (§3)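 MCF-7 cells were treated at 50 and 100 nM for 48 h. Cell-cycle phase distribution (sub-G1, G0/G1, S, G2/M %) was read by flow cytometry against untreated control.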

[7] = tested on: MCF7; assay: Cell cycle arrest in human MCF7 cells assessed as accumulation at G2/M phase at 100 nM measured after 48 hrs by propidium iodide staining based flow cytometry (reference value: 8.44 %); type: functional
[8] = tested on: MCF7; assay: Cell cycle arrest in human MCF7 cells assessed as accumulation at S phase at 100 nM measured after 48 hrs by propidium iodide staining based flow cytometry (reference value: 3.1 %); type: functional
[9] = tested on: DU-145; assay: Antiproliferative activity against human DU-145 cells assessed as cell growth inhibition measured after 48 hrs by SRB assay; type: functional
Method in brief: as §1

[10] = tested on: MCF7; assay: Cell cycle arrest in human MCF7 cells assessed as accumulation at G0/G1 phase at 50 nM measured after 48 hrs by propidium iodide staining based flow cytometry (reference value: 85.3 %); type: functional
Method in brief: as §3

[11] = tested on: MCF7; assay: Induction of apoptosis in human MCF7 cells assessed as late apoptotic cells at 50 nM measured after 48 hrs by annexinV-FITC/propidium iodide staining based flow cytometry (reference value: 0.6 %)
[12] = tested on: MCF7; assay: Induction of apoptosis in human MCF7 cells assessed as activation of caspase 9 at 100 nM measured after 48 hrs by fluorescence assay relative to control; type: functional
Method in brief: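 MCF-7 breast cancer cells treated at 100 nM for 48 h. Caspase-9 activity compared with untreated control. Mean ± SD of two experiments each run in triplicate.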

[13] = tested on: MCF7; assay: Cell cycle arrest in human MCF7 cells assessed as accumulation at sub-G1 phase at 100 nM measured after 48 hrs by propidium iodide staining based flow cytometry (reference value: 2.4 %); type: functional
[14] = tested on: K562; assay: Antiproliferative activity against human K562 cells assessed as cell growth inhibition measured after 48 hrs by SRB assay; type: functional
Method in brief: as §1

[15] = species: Sus scrofa; assay: Inhibition of porcine brain tubulin polymerization at 3 uM measured after 1 hr in presence of GTP by fluorescence assay relative to control; type: tissue-based
Method in brief: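 Tubulin polymerization was followed by fluorescence (excitation 360 nm, emission 420 nm) for 1 h at 37 °C. Compounds were at 3 μM final, with and without compound. Values are mean ± SD of two experiments done in triplicate.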

[16] = tested on: MCF7; assay: Induction of apoptosis in human MCF7 cells assessed as necrotic cells at 100 nM measured after 48 hrs by annexinV-FITC/propidium iodide staining based flow cytometry (reference value: 0.1 %); type: functional
[17] = tested on: MCF7; assay: Induction of apoptosis in human MCF7 cells assessed as late apoptotic cells at 100 nM measured after 48 hrs by annexinV-FITC/propidium iodide staining based flow cytometry (reference value: 0.6 %)
[18] = tested on: MCF7; assay: Induction of apoptosis in human MCF7 cells assessed as live cells at 100 nM measured after 48 hrs by annexinV-FITC/propidium iodide staining based flow cytometry (reference value: 95 %)
[19] = tested on: COLO 205; assay: Antiproliferative activity against human COLO 205 cells assessed as cell growth inhibition measured after 48 hrs by SRB assay; type: functional
Method in brief: as §1

[20] = Inhibition of porcine brain tubulin polymerization measured after 1 hr in presence of GTP by fluorescence assay; type: tissue-based, Sus scrofa
Method in brief: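 Tubulin assembly followed by the rise in fluorescence (ex 360 nm, em 420 nm) over 1 h at 37 °C. Compounds tested at a final 3 μM with a reference control. IC50 defined as the concentration inhibiting 50% of tubulin assembly. Mean ± SD of two experiments in triplicate.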

[21] = tested on: MCF7; assay: Induction of apoptosis in human MCF7 cells assessed as live cells at 50 nM measured after 48 hrs by annexinV-FITC/propidium iodide staining based flow cytometry (reference value: 95 %)
[22] = tested on: MCF7; assay: Cell cycle arrest in human MCF7 cells assessed as accumulation at G0/G1 phase at 100 nM measured after 48 hrs by propidium iodide staining based flow cytometry (reference value: 85.3 %); type: functional
[23] = tested on: MCF7; assay: Induction of apoptosis in human MCF7 cells assessed as late apoptotic cell population at 100 nM measured after 48 hrs by Annexin V-FITC/PI staining based flow cytometry (reference value: 1 %)
[24] = tested on: MCF7; assay: Induction of apoptosis in human MCF7 cells assessed as early apoptotic cells at 50 nM measured after 48 hrs by annexinV-FITC/propidium iodide staining based flow cytometry (reference value: 4.4 %); type: functional
Method in brief: as §2

[25] = tested on: MCF7; assay: Cell cycle arrest in human MCF7 cells assessed as accumulation at G2/M phase at 50 nM measured after 48 hrs by propidium iodide staining based flow cytometry (reference value: 8.44 %); type: functional
Method in brief: as §3

[26] = tested on: SK-OV-3; assay: Antiproliferative activity against human SK-OV-3 cells assessed as cell growth inhibition measured after 48 hrs by SRB assay; type: functional
Method in brief: as §1

[27] = tested on: HeLa; assay: Antiproliferative activity against human HeLa cells assessed as cell growth inhibition measured after 48 hrs by SRB assay; type: functional
Method in brief: as §1

[28] = tested on: MCF7; assay: Induction of apoptosis in human MCF7 cells assessed as early apoptotic cell population at 100 nM measured after 48 hrs by Annexin V-FITC/PI staining based flow cytometry (reference value: 0.7 %)
[29] = tested on: MCF7; assay: Induction of apoptosis in human MCF7 cells assessed as early apoptotic cell population at 50 nM measured after 48 hrs by Annexin V-FITC/PI staining based flow cytometry (reference value: 0.7 %)
[30] = tested on: MCF7; assay: Induction of apoptosis in human MCF7 cells assessed as early apoptotic cells at 100 nM measured after 48 hrs by annexinV-FITC/propidium iodide staining based flow cytometry (reference value: 4.4 %); type: functional
[31] = tested on: MCF7; assay: Cell cycle arrest in human MCF7 cells assessed as accumulation at S phase at 50 nM measured after 48 hrs by propidium iodide staining based flow cytometry (reference value: 3.1 %); type: functional
Method in brief: as §3

Row | SMILES | Activity [1] [%] | GI50 [2] [µM] | GI50 [3] [µM] | GI50 [4] [µM] | Activity [5] [%] | Activity [6] [%] | Activity [7] [%] | Activity [8] [%] | GI50 [9] [µM] | Activity [10] [%] | late apoptotic cells [11] [%] | fold change (FC) [12] | Activity [13] [%] | GI50 [14] [µM] | inhibition [15] [%] | Activity [16] [%] | late apoptotic cells [17] [%] | live cells [18] [%] | GI50 [19] [µM] | IC50 [20] [µM] | other results
1 | COc1ccc(/C=C/C(=O)Nc2c(/C=C\c3cc(OC)c(OC)c(OC)c3)ccc(OC)c2O)cc1OC | 12 | 0.09 | 29.9 | 0.056 | 0.9 | 2.56 | 64.29 | 0.35 | 0.06 | 78.55 | 1.8 | 2 | 3.65 | 0.094 | 69.2 | 0.7 | 2.3 | 82.2 | 0.099 | 1.97 | live cells [21]: 89%; Activity [22]: 28.16%; Activity [23]: 22.5%; Activity [24]: 8.4%; Activity [25]: 15.25%; GI50 [26]: 0.099 µM; GI50 [27]: 7.5 µM; Activity [28]: 7.2%; Activity [29]: 0.8%; Activity [30]: 14.8%; Activity [31]: 2.86%
2 | COc1ccc(/C=C\c2cc(OC)c(OC)c(OC)c2)c(NC(=O)/C=C/c2ccc(F)c(F)c2)c1O | 22.8 | 43.6 | 74 | 0.031 | 1.1 | 2.99 | 66.13 | 0.52 | 0.045 | 70.02 | 2 | 2 | 3.07 | 0.099 | 73.7 | 0.7 | 4.7 | 63.1 | 74.9 | 1.05 | live cells [21]: 86.4%; Activity [22]: 27.47%; Activity [23]: 26%; Activity [24]: 10.5%; Activity [25]: 23.58%; GI50 [26]: 29.8 µM; GI50 [27]: 29.2 µM; Activity [28]: 6.2%; Activity [29]: 6.5%; Activity [30]: 31.4%; Activity [31]: 1.46%
